# In ChEMBL document CHEMBL1134337, “Behavioral approach to nondyskinetic dopamine antagonists: identification of seroquel” (J Med Chem, 2001):
# Columns and labels:
# Mus musculus [1] = experiment: Antagonism of apomorphine induced climbing was determined in female swiss -Webster mice after (ip) administration of 40 mg/kg; format: functional
# Method in brief: (§1)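 Female Swiss-Webster mice (about 20 g) were fasted about 24 h, then given test compound or vehicle ip or po (N = 20 per group). Vehicle was 0.5% w/w hydroxypropylmethylcellulose with 0.1% w/w Tween 80 in water. After 30 min, mice received apomorphine HCl 1.25 mg/kg sc. At 13 min, each mouse was watched for 1 min; score was mean of highest and lowest rung of 27. Groups were compared with vehicle by Student's t-test.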
# Mus musculus [2] = experiment: Antagonism of apomorphine induced climbing was determined in female swiss -Webster mice after (ip) administration of 80 mg/kg; format: functional; method in brief: as §1
# Mus musculus [3] = experiment: Antagonism of apomorphine induced swimming was determined in female swiss -Webster mice after (ip) administration of 80 mg/kg; format: functional
# [4] = target: D(2) dopamine receptor (Rattus norvegicus) (UniProt P61169); experiment: Binding affinity at dopamine receptor D2 from rat by spiropiperidone displacement.
# Sequence of D(2) dopamine receptor (Rattus norvegicus) (P61169 whole entry): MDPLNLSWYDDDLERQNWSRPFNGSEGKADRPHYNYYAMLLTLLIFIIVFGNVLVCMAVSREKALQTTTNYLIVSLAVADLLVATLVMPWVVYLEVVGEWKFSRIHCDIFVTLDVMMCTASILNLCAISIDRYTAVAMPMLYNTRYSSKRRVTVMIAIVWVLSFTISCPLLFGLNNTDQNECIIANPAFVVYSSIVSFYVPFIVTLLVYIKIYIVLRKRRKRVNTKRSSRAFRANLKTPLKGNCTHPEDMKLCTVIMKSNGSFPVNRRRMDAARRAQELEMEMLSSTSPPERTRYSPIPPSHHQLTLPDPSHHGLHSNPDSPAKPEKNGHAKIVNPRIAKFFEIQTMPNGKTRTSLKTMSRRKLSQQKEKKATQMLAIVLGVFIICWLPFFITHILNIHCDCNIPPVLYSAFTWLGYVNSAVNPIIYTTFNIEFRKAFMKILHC
# Method in brief: (§2)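 D2 receptor binding was read as % displacement of spiropiperidone, with test compound at 1000 nM unless stated otherwise. IC50 values used at least five concentrations per compound in triplicate. Each value is the mean of two replicate experiments differing by 5% or less.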
# D(2) dopamine receptor = D(2) dopamine receptor (Rattus norvegicus, UniProt P61169); experiment: Inhibition of spiropiperidone binding at dopamine receptor D2 of rat.
# Sequence of D(2) dopamine receptor (P61169 whole entry): as above
# Mus musculus [5] = experiment: Antagonism of apomorphine induced climbing was determined in female swiss -Webster mice after (ip) administration of 20 mg/kg; format: functional; method in brief: as §1
# Mus musculus [6] = experiment: Antagonism of apomorphine induced swimming was determined in female swiss -Webster mice after (ip) administration of 20 mg/kg; format: functional
# Mus musculus [7] = experiment: Antagonism of apomorphine induced swimming was determined in female swiss -Webster mice after (ip) administration of 40 mg/kg; format: functional
# [8] = Number of animals showing dyskinesias was determined in haloperidol sensitized 2 cebus monkeys after (po) administration of 20 mg/kg; format: functional
# Method in brief: (§3)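 Adult female and male Cebus monkeys sensitized with oral haloperidol 1 mg/kg once per week until dyskinetic reactions occurred. Test drug given orally (2 mL/kg) in 0.5% w/w hydroxypropylmethylcellulose with 0.1% w/w Tween 80 in distilled water, at least 2 weeks between treatments. Two observers watched continuously for 6-7 h, recording reaction type and severity every 30 min. Score is monkeys with dyskinesias/monkeys tested.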
# [9] = Number of animals showing dyskinesias was determined in haloperidol sensitized 2 cebus monkeys after (po) administration of 40 mg/kg; format: functional; method in brief: as §3
# [10] = Number of animals showing dyskinesias was determined in haloperidol sensitized 2 cebus monkeys after (po) administration of 80 mg/kg; format: functional; method in brief: as §3
# Mus musculus [11] = experiment: Antagonism of apomorphine induced climbing was determined in female swiss -Wbster mice after (ip) administration of 20 mg/kg; format: functional; method in brief: as §1
# Mus musculus [12] = experiment: Antagonism of apomorphine induced climbing was determined in female swiss -Wbster mice after (ip) administration of 40 mg/kg; format: functional; method in brief: as §1
# Mus musculus [13] = experiment: Antagonism of apomorphine induced climbing was determined in female swiss -Wbster mice after (ip) administration of 80 mg/kg; format: functional; method in brief: as §1
# Mus musculus [14] = experiment: Antagonism of apomorphine induced climbing was determined in female swiss -Wbster mice after (po) administration of 40 mg/kg; format: functional; method in brief: as §1
# Mus musculus [15] = experiment: Antagonism of apomorphine induced climbing was determined in female swiss -Wbster mice after (po) administration of 80 mg/kg; format: functional; method in brief: as §1
# Mus musculus [16] = experiment: Antagonism of apomorphine induced swimming was determined in female swiss -Wbster mice after (po) administration of 40 mg/kg; format: functional
# Mus musculus [17] = experiment: Antagonism of apomorphine induced swimming was determined in female swiss -Wbster mice after (po) administration of 80 mg/kg; format: functional
# Mus musculus [18] = experiment: Antagonism of apomorphine induced swimming was determined in female swiss -Wbster mice after (ip) administration of 80 mg/kg; format: functional
# Mus musculus [19] = experiment: Antagonism of apomorphine induced climbing was determined in female swiss -Wbster mice after (po) administration of 20 mg/kg; format: functional; method in brief: as §1
# Mus musculus [20] = experiment: Antagonism of apomorphine induced swimming was determined in female swiss -Wbster mice after (po) administration of 20 mg/kg; format: functional
# Mus musculus [21] = experiment: Antagonism of apomorphine induced climbing was determined in female swiss -Webster mice after (po) administration of 20 mg/kg; format: functional; method in brief: as §1
# Mus musculus [22] = experiment: Antagonism of apomorphine induced climbing was determined in female swiss -Webster mice after (po) administration of 5 mg/kg; format: functional; method in brief: as §1
# Mus musculus [23] = experiment: Antagonism of apomorphine induced climbing was determined in female swiss -Webster mice after (p.o.) +SKF525A administration of 10 mg/kg; format: functional; details: route oral; method in brief: as §1
# Mus musculus [24] = experiment: Antagonism of apomorphine induced climbing was determined in female swiss -Webster mice after (p.o.) +SKF525A administration of 20 mg/kg; format: functional; details: route oral; method in brief: as §1
# Mus musculus [25] = experiment: Antagonism of apomorphine induced climbing was determined in female swiss -Webster mice after (ip) administration of 10 mg/kg; format: functional; method in brief: as §1
# Mus musculus [26] = experiment: Antagonism of apomorphine induced climbing was determined in female swiss -Webster mice after (ip) administration of 2.5 mg/kg; format: functional; method in brief: as §1
# Mus musculus [27] = experiment: Antagonism of apomorphine induced climbing was determined in female swiss -Webster mice after (ip) administration of 5 mg/kg; format: functional; method in brief: as §1
# Mus musculus [28] = experiment: Antagonism of apomorphine induced climbing was determined in female swiss -Webster mice after (p.o.) +SKF525A administration of 5 mg/kg; format: functional; details: route oral; method in brief: as §1
# Mus musculus [29] = experiment: Antagonism of apomorphine induced climbing was determined in female swiss -Webster mice after (po) administration of 10 mg/kg; format: functional; method in brief: as §1
# [30] = Number of animals showing dyskinesias was determined in haloperidol sensitized 13 cebus monkeys after (po) administration of 10 mg/kg; format: functional
# Method in brief: (§4)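 Adult male and female Cebus monkeys sensitized with haloperidol 1 mg/kg po weekly until dyskinetic reactions appeared. Drug given orally (2 mL/kg) in 0.5% w/w hydroxypropylmethylcellulose with 0.1% w/w Tween 80, at least 2 weeks between treatments. Two observers watched continuously for 6–7 h, logging reaction type and severity every 30 min. Score is the number of monkeys with dyskinesias over the number tested.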
# [31] = Number of animals showing dyskinesias was determined in haloperidol sensitized 13 cebus monkeys after (po) administration of 20 mg/kg; format: functional; method in brief: as §4
# [32] = Number of animals showing dyskinesias was determined in haloperidol sensitized 4 cebus monkeys after (po) administration of 40 mg/kg; format: functional; method in brief: as §3
# Mus musculus [33] = experiment: Antagonism of apomorphine induced swimming was determined in female swiss -Wbster mice after (po) administration of 10 mg/kg; format: functional
# Mus musculus [34] = experiment: Antagonism of apomorphine induced swimming was determined in female swiss -Webster mice after (ip) administration of 10 mg/kg; format: functional
# Mus musculus [35] = experiment: Antagonism of apomorphine induced swimming was determined in female swiss -Webster mice after (ip) administration of 5 mg/kg; format: functional
# Mus musculus [36] = experiment: Antagonism of apomorphine induced climbing was determined in female swiss -Wbster mice after (ip) administration of 10 mg/kg; format: functional; method in brief: as §1
# [37] = target: D(2) dopamine receptor (Rattus norvegicus) (UniProt P61169); experiment: Inhibitory activity for the displacement of spiropiperidone (1000 nM) from dopamine D2 receptor of rat; method in brief: as §2
# Mus musculus [38] = experiment: Antagonism of apomorphine induced swimming was determined in female swiss -Wbster mice after (ip) administration of 40 mg/kg; format: functional
structure (smiles),measurement,setting,value
OCCOCCN1CCN(C2=Nc3ccccc3Cc3sccc32)CC1,Activity,Mus musculus [1],21
same,Activity,Mus musculus [2],7
[O-][S+]1c2ccccc2N=C(N2CCN(CCOCCO)CC2)c2ccccc21 (centres undefined) [SULFOXIDE METABOLITE],Activity,Mus musculus [2],23
same,Activity,Mus musculus [3],0
CN1CCN(C2=Nc3cc(Cl)ccc3Sc3ccccc32)CC1 [ISOCLOTHIAPINE],% displacement of spiropiperidone,[4],46%
same,Activity,Mus musculus [2],18
OCCOCCOCCN1CCN(C2=Nc3ccccc3Sc3ccccc32)CC1,IC50,D(2) dopamine receptor,1.39 µM
same,Activity,Mus musculus [5],20
same,Activity,Mus musculus [1],14
same,Activity,Mus musculus [2],<3
same,Activity,Mus musculus [6],2
same,Activity,Mus musculus [7],<3
same,Activity,Mus musculus [3],<12
OCCOCCN1CCN(C2=Nc3cc(Cl)ccc3Cc3ccccc32)CC1,No of monkeys,[8],0
same,No of monkeys,[9],0
same,No of monkeys,[10],0
same,IC50,D(2) dopamine receptor,1 µM
same,Activity,Mus musculus [11],19
same,Activity,Mus musculus [12],6
same,Activity,Mus musculus [13],2
same,Activity,Mus musculus [14],26
same,Activity,Mus musculus [15],1
same,Activity,Mus musculus [16],1
same,Activity,Mus musculus [17],2
OCCOCCN1CCN(C2=Nc3cccc(F)c3Sc3ccccc32)CC1,% displacement of spiropiperidone,[4],0%
same,Activity,Mus musculus [13],22
same,Activity,Mus musculus [18],0
OCCOCCN1CCN(C2=Nc3cc(O)ccc3Sc3ccccc32)CC1,% displacement of spiropiperidone,[4],24%
same,Activity,Mus musculus [13],24
same,Activity,Mus musculus [18],0
COC[C@H](CN1CCN(C2=Nc3ccccc3Sc3ccccc32)CC1)OC,% displacement of spiropiperidone,[4],10%
same,Activity,Mus musculus [1],19
same,Activity,Mus musculus [2],1
same,Activity,Mus musculus [7],3
same,Activity,Mus musculus [3],13
O=S1(=O)c2ccccc2N=C(N2CCN(CCOCCO)CC2)c2ccccc21,Activity,Mus musculus [2],23
same,Activity,Mus musculus [3],0
OCCOCCN1CCN(C2=Nc3ccc(O)cc3Cc3ccccc32)CC1,% displacement of spiropiperidone,[4],25%
same,Activity,Mus musculus [11],21
same,Activity,Mus musculus [12],17
same,Activity,Mus musculus [13],2
same,Activity,Mus musculus [19],24
same,Activity,Mus musculus [14],17
same,Activity,Mus musculus [15],10
same,Activity,Mus musculus [20],1
same,Activity,Mus musculus [16],1
same,Activity,Mus musculus [17],3
COCC(CO)N1CCN(C2=Nc3ccccc3Sc3ccccc32)CC1 (centres undefined),IC50,D(2) dopamine receptor,1.64 µM
same,Activity,Mus musculus [2],21
same,Activity,Mus musculus [3],0
CN1CCN(C2=Nc3ccccc3Cc3ccccc32)CC1 [PERLAPINE],IC50,D(2) dopamine receptor,2.7 µM
same,Activity,Mus musculus [21],2
same,Activity,Mus musculus [22],20
same,Activity,Mus musculus [23],20
same,Activity,Mus musculus [24],16
same,Activity,Mus musculus [25],7
same,Activity,Mus musculus [26],9
same,Activity,Mus musculus [5],0
same,Activity,Mus musculus [27],9
same,Activity,Mus musculus [28],24
same,Activity,Mus musculus [29],9
OCCOCCN1CCN(C2=Nc3ccccc3Sc3ccccc32)CC1 [QUETIAPINE],No of monkeys,[30],1
same,No of monkeys,[31],2
same,No of monkeys,[32],0
same,Activity,Mus musculus [11],15
same,Activity,Mus musculus [12],2
same,Activity,Mus musculus [13],0
same,Activity,Mus musculus [19],18
same,Activity,Mus musculus [14],14
same,Activity,Mus musculus [15],8
same,Activity,Mus musculus [33],3
same,Activity,Mus musculus [20],3
same,Activity,Mus musculus [16],11
same,Activity,Mus musculus [17],18
c1ccc2c(c1)N=C(N1CCN(CC3CCCO3)CC1)c1ccccc1S2 (centres undefined),No of monkeys,[9],2
same,IC50,D(2) dopamine receptor,0.417 µM
same,Activity,Mus musculus [25],9
same,Activity,Mus musculus [5],2
same,Activity,Mus musculus [1],7
same,Activity,Mus musculus [27],21
same,Activity,Mus musculus [2],1
same,Activity,Mus musculus [34],7
same,Activity,Mus musculus [6],16
same,Activity,Mus musculus [7],26
same,Activity,Mus musculus [35],1
same,Activity,Mus musculus [3],37
CN1CCN(C2=Nc3cc(Cl)ccc3Cc3ccccc32)CC1,% displacement of spiropiperidone,[4],40%
same,Activity,Mus musculus [1],24
same,Activity,Mus musculus [2],25
OCCOCCN1CCN(C2=Nc3cc(Cl)ccc3Cc3sccc32)CC1,No of monkeys,[8],1
same,% displacement of spiropiperidone,[4],60%
same,Activity,Mus musculus [36],20
same,Activity,Mus musculus [11],1
same,Activity,Mus musculus [12],2
same,Activity,Mus musculus [13],3
COCC(COC)N1CCN(C2=Nc3ccccc3Sc3ccccc32)CC1,inhibition,[37],4%
same,Activity,Mus musculus [2],19
same,Activity,Mus musculus [3],0
CN1CCN(C2=Nc3cc(Cl)ccc3Oc3ccccc32)CC1 [ISOLOXAPINE],% displacement of spiropiperidone,[4],48%
same,Activity,Mus musculus [1],20
same,Activity,Mus musculus [2],14
OCC1COCC(CN2CCN(C3=Nc4ccccc4Sc4ccccc43)CC2)O1 (centres undefined),No of monkeys,[32],4
same,% displacement of spiropiperidone,[4],4%
same,Activity,Mus musculus [5],18
same,Activity,Mus musculus [1],7
same,Activity,Mus musculus [2],0
same,Activity,Mus musculus [6],0
same,Activity,Mus musculus [7],8
same,Activity,Mus musculus [3],27
OCCOCCN1CCN(C2=Nc3ccccc3Oc3ccccc32)CC1,% displacement of spiropiperidone,[4],16%
same,Activity,Mus musculus [12],17
same,Activity,Mus musculus [13],11
same,Activity,Mus musculus [38],1
same,Activity,Mus musculus [18],8
